Reference: BindingDB's records for doi:10.1021/jm0582625 (University of Illinois At Urbana-Champaign, 2006)

How the values were obtained:
[1] = target: farnesyl pyrophosphate synthase (Leishmania major); experiment: Inhibitory activity against FPPS in Leishmania major
[2] = target: T1, Phosphotransferase (Trypanosoma cruzi, UniProt Q8ST54); experiment: Inhibitory activity against Trypanosoma cruzi hexokinase
T1 sequence (Q8ST54 whole entry): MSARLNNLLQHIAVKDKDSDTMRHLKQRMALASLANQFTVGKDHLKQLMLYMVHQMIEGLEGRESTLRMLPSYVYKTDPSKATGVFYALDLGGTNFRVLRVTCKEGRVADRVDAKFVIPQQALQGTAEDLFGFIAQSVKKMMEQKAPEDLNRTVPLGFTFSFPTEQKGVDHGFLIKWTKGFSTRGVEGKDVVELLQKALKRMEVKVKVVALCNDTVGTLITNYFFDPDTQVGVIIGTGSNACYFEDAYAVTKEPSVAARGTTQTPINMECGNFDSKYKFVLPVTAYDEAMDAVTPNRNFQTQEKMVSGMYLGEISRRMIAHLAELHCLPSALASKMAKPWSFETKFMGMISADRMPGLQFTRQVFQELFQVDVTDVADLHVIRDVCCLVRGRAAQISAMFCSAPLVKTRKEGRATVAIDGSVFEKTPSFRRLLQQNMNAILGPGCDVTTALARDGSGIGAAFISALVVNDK
How it was run: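 Native glycosomal T. cruzi hexokinase, purified by a previously described procedure. Activity was followed as NADPH formation at 340 nm, coupled to D-glucose-6-phosphate dehydrogenase. Inhibition was reported as IC50.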

## O=P(O)(O)C(Cc1cccc(-c2ccccc2)c1)S(=O)(=O)O (stereo not given) [2-biphenyl-3-yl-1-phosphono-ethanesulfonic acid]
[1]
  IC50: 11 µM

## O=P(O)(O)C(NC1CC1)P(=O)(O)O [(cyclopropylamino-phosphono-methyl)-phosphonic acid]
[2]
  IC50: > 300 µM

## O=P(O)(O)C(CN[C@@H](CO)c1ccccc1)P(=O)(O)O
[2]
  IC50: > 300 µM

## CCCNC(P(=O)(O)O)P(=O)(O)O [propylaminomethylene-1,1-bisphosphonate]
[2]
  IC50: > 300 µM

## C[C@H](NC(P(=O)(O)O)P(=O)(O)O)c1cccc2ccccc12 [(Bis-phosphono-methyl)-((S)-1-naphthalen-1-yl-ethyl)-ammonium]
[2]
  IC50: > 300 µM
